In ChEMBL document CHEMBL1629658, “A 10-year survey of antifungal susceptibility of candidemia isolates from intensive care unit patients in Greece” (2009):
≈ marks a conversion by molar mass, not a printed value. Numbered stars: 1 amine (or outer) side, 2 acyl side, 3 side chain; on linkers, the order of the positions; unused ones are H or OH. Bridge positions count the residues as written; N and C are the ends. Square brackets hold non-standard residues; d marks the D form. Peptide text beside a SMILES is read from it. * marks the point of attachment. hTyr(3S-OH,4S-OH,3'-OSO3H) = N[C@H](C(=O)O)[C@H](O)[C@@H](O)c1ccc(O)c(OS(=O)(=O)O)c1; pTerphenylCO(4''-OnC5H11) = CCCCCOc1ccc(-c2ccc(-c3ccc(C(=O)*)cc3)cc2)cc1; Orn(4R-OH,5R-OH) = O=C([C@H](C[C@@H](O)[C@@H](O)N[*:3])N[*:1])[*:2]; hTyr(3S-OH,4S-OH) = N[C@H](C(=O)O)[C@H](O)[C@@H](O)c1ccc(O)cc1; Pro(3S-OH,4S-Me) = C[C@H]1CN[C@H](C(=O)O)[C@H]1O; X1 = CCCCCOc1ccc(-c2cc(-c3ccc(C(=O)*)cc3)no2)cc1; Gln(3R-OH) = NC(=O)C[C@@H](O)[C@H](N)C(=O)O; Hyp = O=C(O)[C@@H]1C[C@@H](O)CN1

How the values were obtained:
Type in all cases: functional
Candida albicans = test: Antifungal activity against Candida albicans isolated from candidemia patient by AFST-EUCAST microdilution method
Pichia kudriavzevii [1] = test: Antifungal activity against Candida krusei isolated from candidemia patient by AFST-EUCAST microdilution method
Candida parapsilosis [2] = test: Antifungal activity against Candida parapsilosis isolated from candidemia patient by AFST-EUCAST microdilution method; details: Lodderomyces parapsilosis
Clavispora lusitaniae = test: Antifungal activity against Clavispora lusitaniae isolated from candidemia patient by AFST-EUCAST microdilution method
Nakaseomyces glabratus = test: Antifungal activity against Candida glabrata isolated from candidemia patient by AFST-EUCAST microdilution method
Candida tropicalis = test: Antifungal activity against Candida tropicalis isolated from candidemia patient by AFST-EUCAST microdilution method
Candida dubliniensis = test: Antifungal activity against Candida dubliniensis isolated from candidemia patient by AFST-EUCAST microdilution method
[3] = test system: Meyerozyma guilliermondii; test: Antifungal activity against Candida guilliermondii isolated from candidemia patient by AFST-EUCAST microdilution method
Diutina rugosa = test: Antifungal activity against Candida rugosa isolated from candidemia patient by AFST-EUCAST microdilution method
Wickerhamomyces anomalus = test: Antifungal activity against Candida pelliculosa isolated from candidemia patient by AFST-EUCAST microdilution method; details: Hansenula anomala
Kluyveromyces marxianus = test: Antifungal activity against Candida kefyr isolated from candidemia patient by AFST-EUCAST microdilution method
Yarrowia lipolytica = test: Antifungal activity against Candida lipolytica isolated from candidemia patient by AFST-EUCAST microdilution method
[4] = Antifungal activity against Candida pulcherrima isolated from candidemia patient by AFST-EUCAST microdilution method; details: Metschnikowia pulcherrima
[Candida] intermedia = Antifungal activity against Candida intermedia isolated from candidemia patient by AFST-EUCAST microdilution method; details: Sungouiella intermedia
Pichia kudriavzevii [5] = test: Antifungal activity against Candida krusei ATCC 6258 isolated from candidemia patient by AFST-EUCAST microdilution method
Outline: (§1)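 Designated quality-control strain included on every testing occasion and run by the AFST-EUCAST broth microdilution reference procedure (EDef 7.1) alongside the clinical isolates. Its MICs were checked against the reference range for EUCAST-evaluated drugs. Pure standard compounds were used: azoles, amphotericin B, flucytosine and echinocandins.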

Candida parapsilosis [6] = test: Antifungal activity against Candida parapsilosis ATCC 22019 isolated from candidemia patient by AFST-EUCAST microdilution method; details: Lodderomyces parapsilosis; outline: as §1

SMILES	MIC (Candida albicans) [µg/mL]	MIC90 (Candida albicans) [µg/mL]	MIC (Pichia kudriavzevii [1]) [µg/mL]	MIC90 (Pichia kudriavzevii [1]) [µg/mL]	MIC90 (Candida parapsilosis [2]) [µg/mL]	MIC90 (Clavispora lusitaniae) [µg/mL]	MIC90 (Nakaseomyces glabratus) [µg/mL]	MIC90 (Candida tropicalis) [µg/mL]	MIC (Candida dubliniensis) [µg/mL]	MIC [3] [µg/mL]	MIC (Diutina rugosa) [µg/mL]	MIC (Wickerhamomyces anomalus) [µg/mL]	MIC (Kluyveromyces marxianus) [µg/mL]	MIC (Yarrowia lipolytica) [µg/mL]	MIC [4] [µg/mL]	MIC ([Candida] intermedia) [µg/mL]	MIC (Pichia kudriavzevii [5]) [µg/mL]	MIC (Candida parapsilosis [6]) [µg/mL]	also measured
C[C@@H]1[C@H](O)[C@@H](C)/C=C/C=C/C=C/C=C/C=C/C=C/C=C/[C@H](O[C@@H]2O[C@H](C)[C@@H](O)[C@H](N)[C@@H]2O)C[C@@H]2O[C@](O)(C[C@@H](O)C[C@@H](O)[C@H](O)CC[C@@H](O)C[C@@H](O)CC(=O)O[C@H]1C)C[C@H](O)[C@H]2C(=O)O [AMPHOTERICIN B]	0.12 (≈ 0.13 µM)	0.12 (≈ 0.13 µM)	0.25 (≈ 0.271 µM)	0.25 (≈ 0.271 µM)	0.25 (≈ 0.271 µM)	4 (≈ 4.33 µM)	0.5 (≈ 0.541 µM)	0.25 (≈ 0.271 µM)	0.06 (≈ 0.0649 µM)	0.5 (≈ 0.541 µM)	0.12 (≈ 0.13 µM)	0.25 (≈ 0.271 µM)	0.5 (≈ 0.541 µM)	1 (≈ 1.08 µM)	0.12 (≈ 0.13 µM)	0.5 (≈ 0.541 µM)			MIC (Nakaseomyces glabratus): 0.5 µg/mL (≈ 0.541 µM); MIC (Candida tropicalis): 0.25 µg/mL (≈ 0.271 µM)
CCCCCOc1ccc(-c2ccc(-c3ccc(C(=O)N[C@H]4C[C@@H](O)[C@@H](O)NC(=O)[C@@H]5[C@@H](O)[C@@H](C)CN5C(=O)[C@H]([C@@H](C)O)NC(=O)[C@H]([C@H](O)[C@@H](O)c5ccc(O)cc5)NC(=O)[C@@H]5C[C@@H](O)CN5C(=O)[C@H]([C@@H](C)O)NC4=O)cc3)cc2)cc1 [ANIDULAFUNGIN] ({pTerphenylCO(4''-OnC5H11)}-[Orn(4R-OH,5R-OH)]T[Hyp][hTyr(3S-OH,4S-OH)]T[Pro(3S-OH,4S-Me)]; lactam 1-C)		0.12 (≈ 0.105 µM)		0.06 (≈ 0.0526 µM)	2 (≈ 1.75 µM)	1 (≈ 0.877 µM)	0.12 (≈ 0.105 µM)	0.25 (≈ 0.219 µM)	0.03 (≈ 0.0263 µM)	0.5 (≈ 0.438 µM)	0.12 (≈ 0.105 µM)	1 (≈ 0.877 µM)	16 (≈ 14 µM)	0.03 (≈ 0.0263 µM)	0.03 (≈ 0.0263 µM)	0.03 (≈ 0.0263 µM)	0.25 (≈ 0.219 µM)	0.5 (≈ 0.438 µM)	
CC[C@H](C)C[C@H](C)CCCCCCCCC(=O)N[C@H]1C[C@@H](O)[C@@H](NCCN)NC(=O)[C@@H]2[C@@H](O)CCN2C(=O)[C@H]([C@H](O)CCN)NC(=O)[C@H]([C@H](O)[C@@H](O)c2ccc(O)cc2)NC(=O)[C@@H]2C[C@@H](O)CN2C(=O)[C@H]([C@@H](C)O)NC1=O [CASPOFUNGIN]	0.12 (≈ 0.11 µM)	0.12 (≈ 0.11 µM)	0.5 (≈ 0.457 µM)	0.12 (≈ 0.11 µM)	2 (≈ 1.83 µM)	1 (≈ 0.915 µM)	1 (≈ 0.915 µM)	0.25 (≈ 0.229 µM)	0.25 (≈ 0.229 µM)	1 (≈ 0.915 µM)	0.25 (≈ 0.229 µM)	0.03 (≈ 0.0274 µM)	8 (≈ 7.32 µM)	0.12 (≈ 0.11 µM)	0.03 (≈ 0.0274 µM)	0.03 (≈ 0.0274 µM)	0.5 (≈ 0.457 µM)	2 (≈ 1.83 µM)	
OC(Cn1cncn1)(Cn1cncn1)c1ccc(F)cc1F [FLUCONAZOLE]		0.5 (≈ 1.63 µM)	32 (≈ 104 µM)	32 (≈ 104 µM)	4 (≈ 13.1 µM)	4 (≈ 13.1 µM)	16 (≈ 52.2 µM)	2 (≈ 6.53 µM)	0.12 (≈ 0.392 µM)		2 (≈ 6.53 µM)	2 (≈ 6.53 µM)	0.12 (≈ 0.392 µM)			1 (≈ 3.27 µM)			
Nc1nc(=O)[nH]cc1F [FLUCYTOSINE]		2 (≈ 15.5 µM)		2 (≈ 15.5 µM)	0.5 (≈ 3.87 µM)	2 (≈ 15.5 µM)	0.25 (≈ 1.94 µM)	0.5 (≈ 3.87 µM)	0.12 (≈ 0.93 µM)	0.12 (≈ 0.93 µM)	0.5 (≈ 3.87 µM)	0.12 (≈ 0.93 µM)	0.12 (≈ 0.93 µM)	0.12 (≈ 0.93 µM)	0.12 (≈ 0.93 µM)	64 (≈ 496 µM)			
CCC(C)n1ncn(-c2ccc(N3CCN(c4ccc(OCC5COC(Cn6cncn6)(c6ccc(Cl)cc6Cl)O5)cc4)CC3)cc2)c1=O (configuration not stated) [ITRACONAZOLE]		0.5 (≈ 0.709 µM)	0.12 (≈ 0.17 µM)	0.12 (≈ 0.17 µM)	0.12 (≈ 0.17 µM)	0.25 (≈ 0.354 µM)	0.5 (≈ 0.709 µM)	0.12 (≈ 0.17 µM)	0.06 (≈ 0.085 µM)	1 (≈ 1.42 µM)	0.03 (≈ 0.0425 µM)	0.25 (≈ 0.354 µM)	0.25 (≈ 0.354 µM)	0.12 (≈ 0.17 µM)	0.12 (≈ 0.17 µM)	0.12 (≈ 0.17 µM)			MIC (Nakaseomyces glabratus): 0.5 µg/mL (≈ 0.709 µM); MIC (Candida tropicalis): 0.12 µg/mL (≈ 0.17 µM)
CCCCCOc1ccc(-c2cc(-c3ccc(C(=O)N[C@H]4C[C@@H](O)[C@@H](O)NC(=O)[C@@H]5[C@@H](O)[C@@H](C)CN5C(=O)[C@H]([C@H](O)CC(N)=O)NC(=O)[C@H]([C@H](O)[C@@H](O)c5ccc(O)c(OS(=O)(=O)O)c5)NC(=O)[C@@H]5C[C@@H](O)CN5C(=O)[C@H]([C@@H](C)O)NC4=O)cc3)no2)cc1 [MICAFUNGIN] (X1-[Orn(4R-OH,5R-OH)]T[Hyp][hTyr(3S-OH,4S-OH,3'-OSO3H)][Gln(3R-OH)][Pro(3S-OH,4S-Me)]; lactam 1-C)		0.06 (≈ 0.0472 µM)		0.12 (≈ 0.0945 µM)	2 (≈ 1.57 µM)	0.12 (≈ 0.0945 µM)	0.25 (≈ 0.197 µM)	0.12 (≈ 0.0945 µM)	0.03 (≈ 0.0236 µM)	0.25 (≈ 0.197 µM)	0.03 (≈ 0.0236 µM)	0.5 (≈ 0.394 µM)	4 (≈ 3.15 µM)	0.03 (≈ 0.0236 µM)	0.03 (≈ 0.0236 µM)	0.03 (≈ 0.0236 µM)	0.5 (≈ 0.394 µM)	0.5 (≈ 0.394 µM)	
CC[C@@H]([C@H](C)O)n1ncn(-c2ccc(N3CCN(c4ccc(OC[C@@H]5CO[C@@](Cn6cncn6)(c6ccc(F)cc6F)C5)cc4)CC3)cc2)c1=O [POSACONAZOLE]		0.12 (≈ 0.171 µM)		0.5 (≈ 0.713 µM)	0.12 (≈ 0.171 µM)	0.03 (≈ 0.0428 µM)	0.25 (≈ 0.357 µM)	0.12 (≈ 0.171 µM)	0.01 (≈ 0.0143 µM)	0.12 (≈ 0.171 µM)	0.03 (≈ 0.0428 µM)	0.03 (≈ 0.0428 µM)	0.25 (≈ 0.357 µM)	0.03 (≈ 0.0428 µM)	0.03 (≈ 0.0428 µM)	0.25 (≈ 0.357 µM)			MIC (Clavispora lusitaniae): 0.03 µg/mL (≈ 0.0428 µM)
C[C@@H](c1ncncc1F)[C@](O)(Cn1cncn1)c1ccc(F)cc1F [VORICONAZOLE]	0.01 (≈ 0.0286 µM)	0.03 (≈ 0.0859 µM)		1 (≈ 2.86 µM)	0.06 (≈ 0.172 µM)	0.5 (≈ 1.43 µM)	0.5 (≈ 1.43 µM)	0.12 (≈ 0.344 µM)	0.03 (≈ 0.0859 µM)	0.06 (≈ 0.172 µM)	0.01 (≈ 0.0286 µM)	0.12 (≈ 0.344 µM)	4 (≈ 11.5 µM)	0.03 (≈ 0.0859 µM)	0.25 (≈ 0.716 µM)	0.06 (≈ 0.172 µM)			MIC (Candida parapsilosis [2]): 0.06 µg/mL (≈ 0.172 µM)
